These results are taken from ChEMBL document CHEMBL3792377, “Synthesis and characterization of a series of chiral alkoxymethyl morpholine analogs as dopamine receptor 4 (D4R) antagonists” (Bioorg Med Chem Lett, 2016).

Data set [1] deals with T1, D(1B) dopamine receptor (Homo sapiens, UniProt P21918). Nature of the data set: Displacement of [3H]-SCH-23390 from human recombinant dopamine D5 receptor expressed in CHO cells. The class given is cell-based. (In general: Loss of bound radioactivity is the signal in a displacement assay; it reports binding, not function.)
T1 sequence (P21918 whole entry): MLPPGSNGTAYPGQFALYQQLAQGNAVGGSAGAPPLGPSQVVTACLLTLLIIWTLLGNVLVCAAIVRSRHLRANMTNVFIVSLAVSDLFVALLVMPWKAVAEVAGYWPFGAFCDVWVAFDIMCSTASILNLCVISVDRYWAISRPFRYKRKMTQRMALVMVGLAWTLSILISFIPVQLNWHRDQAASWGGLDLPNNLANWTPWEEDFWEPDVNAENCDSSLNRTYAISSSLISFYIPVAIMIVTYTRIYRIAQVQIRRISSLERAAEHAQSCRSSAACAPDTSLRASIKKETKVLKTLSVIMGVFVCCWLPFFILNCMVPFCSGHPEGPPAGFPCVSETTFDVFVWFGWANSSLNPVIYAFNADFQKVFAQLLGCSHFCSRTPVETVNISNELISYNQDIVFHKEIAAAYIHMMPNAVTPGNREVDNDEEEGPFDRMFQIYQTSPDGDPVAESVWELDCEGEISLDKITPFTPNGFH
For data set [2], the species on record is Homo sapiens. Nature of the data set: Selectivity ratio of Ki for human recombinant dopamine D2L receptor to Ki for human recombinant dopamine D4 receptor.
For data set [3], the species on record is Homo sapiens. In words: Selectivity ratio of Ki for human recombinant dopamine D2S receptor to Ki for human recombinant dopamine D4 receptor.
The species entered for data set [4] is Homo sapiens. Nature of the data set: Selectivity ratio of Ki for human recombinant dopamine D5 receptor to Ki for human recombinant dopamine D4 receptor.
For data set [5], the species on record is Homo sapiens. In words: Selectivity ratio of Ki for human recombinant dopamine D1 receptor to Ki for human recombinant dopamine D4 receptor.
Data set [6] addresses T2, D(3) dopamine receptor (Homo sapiens, UniProt P35462). Nature of the data set: Displacement of [3H]-Spiperone from human recombinant dopamine D3 receptor expressed in CHO cells. The data set is classed as cell-based.
Data set [7] has as its target Dopamine receptors; D3 & D4 (Homo sapiens) (UniProt P35462+P21917). Nature of the data set: Selectivity ratio of Ki for human recombinant dopamine D3 receptor to Ki for human recombinant dopamine D4 receptor.
Data set [8] deals with T3, D(2) dopamine receptor (Homo sapiens, UniProt P14416). In words: Displacement of [3H]-Spiperone from human recombinant dopamine D2S receptor expressed in CHO cells at 10 uM relative to control. The class given is cell-based. In short, it runs like this: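 Off-target dopamine receptor radioligand binding (D1, D2L, D2S, D3, D5), run as a contract assay. Test compound at a single concentration of 10 µM, reported as % inhibition of specific binding, measured in duplicate.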
T3 sequence (P14416 whole entry): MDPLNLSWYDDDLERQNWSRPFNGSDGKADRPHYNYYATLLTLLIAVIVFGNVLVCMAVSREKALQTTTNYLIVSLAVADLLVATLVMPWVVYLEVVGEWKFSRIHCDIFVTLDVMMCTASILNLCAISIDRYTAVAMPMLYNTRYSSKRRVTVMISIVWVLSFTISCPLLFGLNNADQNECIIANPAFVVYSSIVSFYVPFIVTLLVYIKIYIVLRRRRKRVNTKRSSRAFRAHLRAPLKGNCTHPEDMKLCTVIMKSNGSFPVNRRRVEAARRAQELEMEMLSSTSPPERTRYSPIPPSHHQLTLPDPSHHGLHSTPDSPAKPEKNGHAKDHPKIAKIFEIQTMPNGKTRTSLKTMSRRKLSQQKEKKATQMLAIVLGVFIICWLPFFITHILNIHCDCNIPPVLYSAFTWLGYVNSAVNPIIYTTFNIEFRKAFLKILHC

The subject of a further data set is Plasma. Nature of the data set: Fraction unbound in rat plasma by equilibrium dialysis method. The class given is ADME, cell-free. On the technique in general: In equilibrium dialysis free small molecules cross a membrane that holds back macromolecules.
A short description of data set [9]: Ratio of drug level in brain to plasma in rat at 0.25 mg/kg, iv administered through cassette dosing at 0.25 hrs. The class given is ADME, organism-based.
In data set [10] the target is T4, D(1A) dopamine receptor (Homo sapiens, UniProt P21728). Nature of the data set: Displacement of [3H]-SCH-23390 from human recombinant dopamine D1 receptor expressed in CHO cells. The data set is classed as cell-based.
T4 sequence (P21728 whole entry): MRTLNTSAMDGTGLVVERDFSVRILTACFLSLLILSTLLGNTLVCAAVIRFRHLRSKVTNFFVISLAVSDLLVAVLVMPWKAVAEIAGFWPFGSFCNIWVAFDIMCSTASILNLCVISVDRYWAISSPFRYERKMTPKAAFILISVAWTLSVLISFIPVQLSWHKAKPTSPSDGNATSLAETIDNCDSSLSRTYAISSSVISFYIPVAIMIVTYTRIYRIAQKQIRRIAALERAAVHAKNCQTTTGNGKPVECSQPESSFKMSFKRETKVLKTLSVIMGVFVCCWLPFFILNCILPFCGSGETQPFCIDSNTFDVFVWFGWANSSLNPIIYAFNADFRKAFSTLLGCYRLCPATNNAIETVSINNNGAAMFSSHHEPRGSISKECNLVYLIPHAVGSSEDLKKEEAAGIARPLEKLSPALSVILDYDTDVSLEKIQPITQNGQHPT
The nature of data set [11]: Fraction unbound in human plasma by equilibrium dialysis method. The data set is classed as ADME, cell-free.
Data set [12] addresses T3, D(2) dopamine receptor. Nature of the data set: Displacement of [3H]-Spiperone from human recombinant dopamine D2S receptor expressed in CHO cells. The class given is cell-based.
Data set [13] can be described thus: Drug uptake in rat brain at 0.25 mg/kg, iv administered through cassette dosing at 0.25 hrs. The data set is classed as ADME, organism-based. Conditions: read-out: Drug uptake.
For data set [14], the target named is T3, D(2) dopamine receptor. Nature of the data set: Displacement of [3H]-Spiperone from human recombinant dopamine D2L receptor expressed in CHO cells. The data set is classed as cell-based.
Data set [15] in a line: Plasma concentration in rat at 0.25 mg/kg, iv administered through cassette dosing at 0.25 hrs. The data set is classed as ADME, organism-based.
The target of another data set is T5, D(4) dopamine receptor (Homo sapiens, UniProt P21917).
T5 sequence (P21917 whole entry): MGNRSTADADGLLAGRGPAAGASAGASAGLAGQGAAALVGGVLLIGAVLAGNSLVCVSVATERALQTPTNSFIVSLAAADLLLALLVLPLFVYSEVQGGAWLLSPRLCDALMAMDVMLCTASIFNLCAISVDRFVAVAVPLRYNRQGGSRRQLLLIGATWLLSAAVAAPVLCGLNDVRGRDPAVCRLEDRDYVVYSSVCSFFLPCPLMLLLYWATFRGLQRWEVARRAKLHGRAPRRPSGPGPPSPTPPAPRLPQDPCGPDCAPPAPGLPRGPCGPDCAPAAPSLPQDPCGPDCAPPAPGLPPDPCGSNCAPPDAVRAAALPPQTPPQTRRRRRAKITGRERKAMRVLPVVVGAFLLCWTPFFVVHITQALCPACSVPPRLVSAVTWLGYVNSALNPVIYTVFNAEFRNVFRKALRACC
In words: Displacement of [3H]-Spiperone from human recombinant dopamine D4 receptor expressed in CHOK1 cells. The data set is classed as cell-based, CHO-K1. The procedure, abridged:
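Radioligand binding at human D4 receptor using [3H]-spiperone, run as a contract assay in duplicate. IC50 and Ki were derived from concentration–response data. Single-point values are % inhibition of specific binding at 10 µM test compound.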

The subject of data set [16] is Liver microsome. Nature of the data set: Drug level in human liver microsomes treated with (S)-2-((6-chloropyridin-2-yloxy)methyl)-4-((6-fluoro-1H-indol-3-yl)methyl)morpholine in presence of NADPH. The class given is ADME. The procedure, abridged:
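Human liver microsomes incubated with compound plus NADPH, alongside a matched no-NADPH incubation; samples profiled for remaining parent and for metabolites formed.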
A general note: Microsomes from liver hold many membrane-bound enzymes, among them those of drug oxidation.

In data set [17] the target is T3, D(2) dopamine receptor. As to conditions: CHO, 1 uM.
In data set [18] the test system is Liver microsome. In words: Metabolic stability in human liver microsomes in absence of NADPH. The data set is classed as ADME.
Data set [19] deals with Liver microsome. In words: Metabolic stability in rat liver microsomes in absence of NADPH. The class given is ADME.
For data set [20], the target named is T1, D(1B) dopamine receptor. As to conditions: CHO, 1 uM.
Data set [21] addresses T2, D(3) dopamine receptor. Conditions: CHO, 1 uM.
The target of data set [22] is T4, D(1A) dopamine receptor. As to conditions: CHO, 1 uM.
In data set [23] the test system is Liver microsome. Nature of the data set: Drug metabolism in rat liver microsomes assessed as oxidative dealkylated metabolite formation in presence of NADPH. The data set is classed as ADME.
For data set [24], the system named is Liver microsome. Nature of the data set: Drug metabolism in human liver microsomes assessed as (S)-2-((6-chloropyridin-2-yloxy)methyl)morpholine formation in presence of NADPH. The data set is classed as ADME.
For data set [25], the target named is T3, D(2) dopamine receptor. As to conditions: CHO, 1 uM. This is another data set of the same source.

T2 sequence (P35462 whole entry): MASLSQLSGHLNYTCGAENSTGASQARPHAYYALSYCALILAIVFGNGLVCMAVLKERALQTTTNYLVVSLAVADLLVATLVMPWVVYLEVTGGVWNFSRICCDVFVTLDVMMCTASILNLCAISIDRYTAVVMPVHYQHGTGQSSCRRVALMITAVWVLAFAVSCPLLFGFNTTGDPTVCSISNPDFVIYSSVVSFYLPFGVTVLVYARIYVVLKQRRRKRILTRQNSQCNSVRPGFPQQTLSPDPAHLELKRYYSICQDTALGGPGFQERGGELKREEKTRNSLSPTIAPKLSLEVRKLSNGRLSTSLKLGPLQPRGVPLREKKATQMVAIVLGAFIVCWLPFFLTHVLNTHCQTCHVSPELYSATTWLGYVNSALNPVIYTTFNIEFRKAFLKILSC
Sequence of Dopamine receptors; D3 & D4 (Homo sapiens) (P35462 whole entry, looked up, one chain of several): as the sequence (P35462 whole entry) above

As to `Clc1ccc(CN2CCO[C@H](CSc3ccccc3)C2)cc1`, the Ki on D(1B) dopamine receptor [1] is over 10 µM; at D(3) dopamine receptor [6], over 10 µM; at D(1A) dopamine receptor [10], over 10 µM; at D(2) dopamine receptor [12], over 10 µM; on D(2) dopamine receptor [14], over 10 µM; at D(4) dopamine receptor, 0.0094 µM. The Ratio Ki (in the data set listed under Homo sapiens [2]; in the data set listed under Homo sapiens [3]; in the data set listed under Homo sapiens [4]; in the data set listed under Homo sapiens [5]; in data set [7]) was over 1000 throughout. Also, at D(2) dopamine receptor [8], the inhibition was under 50%. Further, the Fu in the data set with Plasma came to 0.005; in data set [11], 0.008. For the same compound, the partition ratio (Kp) in data set [9] is given as 5.03. In addition, the results for the concentration at 0.25 h in data set [13] and in data set [15] were 131 ng/g and 26.1 ng/mL, respectively. In addition, at D(4) dopamine receptor, the IC50 came to 0.034 µM.

As to `Cc1ccc(CN2CCO[C@H](CSc3ccccc3)C2)cc1C`, the Ki is over 10 µM at D(1B) dopamine receptor [1]; over 10 µM on D(3) dopamine receptor [6]; over 10 µM on D(1A) dopamine receptor [10]; over 10 µM at D(2) dopamine receptor [12]; over 10 µM at D(2) dopamine receptor [14]; 0.0074 µM at D(4) dopamine receptor. The Ratio Ki (in the data set listed under Homo sapiens [2]; in the data set listed under Homo sapiens [3]; in the data set listed under Homo sapiens [4]; in the data set listed under Homo sapiens [5]; in data set [7]) was over 1000 throughout. Further, the inhibition at D(2) dopamine receptor [8] is under 50%. The Fu stood at 0.004 in the data set with Plasma and 0.001 in data set [11]. The Kp in data set [9] is recorded as 5.73. For the same compound, the concentration at 0.25 h is 132 ng/g in data set [13] and 23.1 ng/mL in data set [15]. Further, the IC50 at D(4) dopamine receptor turned out to be 0.027 µM.

Take `Clc1cccc(OC[C@@H]2CNCCO2)n1`: the Drug metabolism entry in the data set with Liver microsome [16] is reported as “metabolite_detected”.

Take `Fc1ccc2c(CN3CCO[C@H](COc4cccc(Cl)n4)C3)c[nH]c2c1`: the inhibitory constant (Ki) on D(1B) dopamine receptor [1] was over 10 µM; at D(3) dopamine receptor [6], over 10 µM; at D(1A) dopamine receptor [10], over 10 µM; at D(2) dopamine receptor [12], over 10 µM; on D(2) dopamine receptor [14] it was over 10 µM; on D(4) dopamine receptor it was 0.0033 µM. In addition, the Ratio Ki (in the data set filed under Homo sapiens [2]; in the data set filed under Homo sapiens [3]; in the data set filed under Homo sapiens [4]; in the data set filed under Homo sapiens [5]; in data set [7]) was over 1000 each time. In addition, the inhibition against D(2) dopamine receptor [17] was under 10%; against D(1B) dopamine receptor [20], under 10%; against D(3) dopamine receptor [21], under 10%; against D(1A) dopamine receptor [22], under 10%; at D(2) dopamine receptor [8], under 50%; against D(2) dopamine receptor [25], under 10%. Also, the Stability entry with Liver microsome [18] and in the data set with Liver microsome [19] was “Stable” throughout. Moreover, the Fu in the data set on Plasma came to 0.016; in [11], 0.015. Besides, the Drug metabolism entry with Liver microsome [23] and in the data set on Liver microsome [24] was “metabolite_detected” in each case. The IC50 at D(4) dopamine receptor was found to be 0.0119 µM.

In general, Ki refers to the equilibrium dissociation constant of an inhibitor or competing ligand from its target. The inhibition is how much of the control response was suppressed. The Kp is the ratio of the level in a tissue or fluid to that in plasma or blood. As usually defined, the IC50 is the concentration that gives 50% inhibition.
